Activity calls are given as the source filed them. The calls are words filed in the database; no cut-off is given here.
What was measured:
[1] = test system: MDA-MB-231; assay: Induction of apoptosis in human MDA-MB-231 cells assessed as reduction in Bcl2 protein expression after 48 hrs by Western blot method; format: functional, cell-based
Outline: (§1)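 Cells were treated with or without test agent, alongside a control, for 48h. They were then lysed and analysed by Western blot for Bcl-2 protein and cleaved caspase 3.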

[2] = test system: T47D; assay: Cell cycle arrest in human T47D cells assessed as accumulation at G0/G1 phase at 625 nM after 24 hrs by propidium iodide staining based flow cytometry; format: functional
Outline: (§2)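 Cells were exposed for 24 h to a range of concentrations (625 nM, 2.5 and 10 µM), with DMSO vehicle as control. They were then stained with propidium iodide and analysed by flow cytometry to obtain the percentages of cells in G0/G1, S and G2 phases.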

[3] = test system: Hep 3B2; assay: Cell cycle arrest in human Hep3B cells assessed as accumulation at G0/G1 phase at 625 nM after 24 hrs by propidium iodide staining based flow cytometry; format: functional; outline: as §2
[4] = test system: 4T1; assay: Cytotoxicity against mouse 4T1 cells assessed as reduction in cell viability after 72 hrs by CCK8 assay; format: functional, cell-based; details: 4T1, 72 h
[5] = test system: HepG2; assay: Induction of apoptosis in human HepG2 cells assessed as live cells at 1 uM after 48 hrs by annexin V-FITC/propidium iodide staining based flow cytometry (reference value: 96.7%); format: functional
[6] = Clearance in Sprague-Dawley rat at 20 mg/kg, ip administered as single dose by HPLC analysis; format: ADME, organism-based; details: in vivo
[7] = test system: T47D; assay: Induction of apoptosis in human T47D cells assessed as necrotic cells at 1 uM after 48 hrs by annexin V-FITC/propidium iodide staining based flow cytometry (reference value: 0.8%); format: functional
[8] = test system: HepG2; assay: Induction of apoptosis in human HepG2 cells assessed as late apoptotic cells at 5 uM after 48 hrs by annexin V-FITC/propidium iodide staining based flow cytometry (reference value: 0.64%); format: functional
[9] = biological target: T1, Histone deacetylase 1 (Homo sapiens, UniProt Q13547); assay: Inhibition of HDAC1 in human NCI-H460 cells assessed as increase in acetylated-histone H3 level at 1 to 5 uM after 48 hrs by Western blot method; format: cell-based
T1 sequence (Q13547 whole entry): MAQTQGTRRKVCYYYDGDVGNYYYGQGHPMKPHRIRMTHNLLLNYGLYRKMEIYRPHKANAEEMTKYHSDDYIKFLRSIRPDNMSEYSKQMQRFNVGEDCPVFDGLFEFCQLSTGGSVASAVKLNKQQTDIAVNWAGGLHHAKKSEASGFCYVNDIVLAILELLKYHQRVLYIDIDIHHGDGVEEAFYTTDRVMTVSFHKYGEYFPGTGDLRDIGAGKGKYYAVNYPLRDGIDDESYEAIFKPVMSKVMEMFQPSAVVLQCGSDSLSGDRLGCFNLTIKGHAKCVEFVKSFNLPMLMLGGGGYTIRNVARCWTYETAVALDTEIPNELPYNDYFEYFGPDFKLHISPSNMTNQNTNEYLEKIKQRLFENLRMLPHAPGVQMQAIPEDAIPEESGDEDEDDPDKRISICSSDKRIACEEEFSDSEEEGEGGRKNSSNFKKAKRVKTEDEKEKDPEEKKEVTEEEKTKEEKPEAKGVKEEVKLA

[10] = test system: T47D; assay: Induction of apoptosis in human T47D cells after 48 hrs by Hoechst 33342 staining based assay; format: functional, cell-based
Outline: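 T47D cultures were incubated with test agent for 48h, then stained with Hoechst 33342. Apoptotic bodies were examined by imaging and compared with untreated cells.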

[11] = test system: Hep 3B2; assay: Induction of apoptosis in human Hep3B cells assessed as necrotic cells at 10 uM after 48 hrs by annexin V-FITC/propidium iodide staining based flow cytometry (reference value: 4.97%); format: functional
[12] = test system: T47D; assay: Cytotoxicity against human T47D cells assessed as reduction in cell viability after 72 hrs by CCK8 assay; format: functional, cell-based
[13] = test system: HepG2; assay: Induction of apoptosis in human HepG2 cells assessed as early apoptotic cells at 10 uM after 48 hrs by annexin V-FITC/propidium iodide staining based flow cytometry (reference value: 0.3%); format: functional
[14] = test system: Hep 3B2; assay: Induction of apoptosis in human Hep3B cells assessed as necrotic cells at 5 uM after 48 hrs by annexin V-FITC/propidium iodide staining based flow cytometry (reference value: 4.97%); format: functional
[15] = test system: A549; assay: Cell cycle arrest in human A549 cells assessed as decrease in S-phase at 625 nM after 24 hrs by propidium iodide staining based flow cytometry; format: functional; outline: as §2
[16] = test system: T47D; assay: Induction of apoptosis in human T47D cells assessed as live cells at 1 uM after 48 hrs by annexin V-FITC/propidium iodide staining based flow cytometry (reference value: 85.3%); format: functional
[17] = Bioavailability in Sprague-Dawley rat at 20 mg/kg, ip administered as single dose by HPLC analysis; format: ADME, organism-based; details: in vivo
[18] = test system: A549; assay: Cell cycle arrest in human A549 cells assessed as accumulation at G2 phase at 2.5 to 10 uM after 24 hrs by propidium iodide staining based flow cytometry; format: functional; outline: as §2
[19] = test system: Hep 3B2; assay: Induction of apoptosis in human Hep3B cells after 48 hrs by annexin V-FITC/propidium iodide staining based flow cytometry; format: functional, cell-based
[20] = test system: MDA-MB-231; assay: Induction of apoptosis in human MDA-MB-231 cells assessed as necrotic cells at 5 uM after 48 hrs by annexin V-FITC/propidium iodide staining based flow cytometry (reference value: […]); format: functional
[21] = test system: T47D; assay: Induction of apoptosis in human T47D cells assessed as reduction in Bcl2 protein expression after 48 hrs by Western blot method; format: functional, cell-based; outline: as §1
[22] = biological target: T1, Histone deacetylase 1; assay: Inhibition of HDAC1 in human T47D cells assessed as increase in p53 phosphorylation at Ser15 residue at 1 to 5 uM after 48 hrs by Western blot method; format: cell-based
[23] = test system: MDA-MB-231; assay: Induction of apoptosis in human MDA-MB-231 cells assessed as live cells at 1 uM after 48 hrs by annexin V-FITC/propidium iodide staining based flow cytometry (reference value: 98.1%); format: functional
[24] = biological target: T1, Histone deacetylase 1; assay: Inhibition of HDAC1 in human A549 cells assessed as increase in acetylated histone-H3 level at 0.1 to 1 uM after 24 hrs by immunofluorescence assay; format: cell-based
[25] = test system: Hep 3B2; assay: Induction of apoptosis in human Hep3B cells assessed as early apoptotic cells at 1 uM after 48 hrs by annexin V-FITC/propidium iodide staining based flow cytometry (reference value: 1.91%); format: functional
[26] = biological target: Cyclin-dependent kinase 1/cyclin B1 (Homo sapiens) (UniProt P06493+P14635); assay: Inhibition of recombinant human full length C-terminal 6His-tagged CDK1/N-terminal GST-tagged Cyclin-B co-expressed in baculovirus infected sf21 cells at 1 uM using histone H1 substrate in presence of [gamma33P]ATP after 10 mins by scintillation counting method relative to control
Cyclin-dependent kinase 1/cyclin B1 (Homo sapiens), sequence (P06493 whole entry, looked up): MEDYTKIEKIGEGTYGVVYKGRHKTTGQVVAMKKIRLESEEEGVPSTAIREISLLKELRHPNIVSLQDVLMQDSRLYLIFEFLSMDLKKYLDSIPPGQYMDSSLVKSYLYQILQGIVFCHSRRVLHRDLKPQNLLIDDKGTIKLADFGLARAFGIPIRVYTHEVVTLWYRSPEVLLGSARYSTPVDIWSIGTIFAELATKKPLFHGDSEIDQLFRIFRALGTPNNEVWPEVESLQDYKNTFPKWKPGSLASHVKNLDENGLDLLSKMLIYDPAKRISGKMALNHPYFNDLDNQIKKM
Cyclin-dependent kinase 1/cyclin B1 (Homo sapiens), sequence (P14635 whole entry, looked up): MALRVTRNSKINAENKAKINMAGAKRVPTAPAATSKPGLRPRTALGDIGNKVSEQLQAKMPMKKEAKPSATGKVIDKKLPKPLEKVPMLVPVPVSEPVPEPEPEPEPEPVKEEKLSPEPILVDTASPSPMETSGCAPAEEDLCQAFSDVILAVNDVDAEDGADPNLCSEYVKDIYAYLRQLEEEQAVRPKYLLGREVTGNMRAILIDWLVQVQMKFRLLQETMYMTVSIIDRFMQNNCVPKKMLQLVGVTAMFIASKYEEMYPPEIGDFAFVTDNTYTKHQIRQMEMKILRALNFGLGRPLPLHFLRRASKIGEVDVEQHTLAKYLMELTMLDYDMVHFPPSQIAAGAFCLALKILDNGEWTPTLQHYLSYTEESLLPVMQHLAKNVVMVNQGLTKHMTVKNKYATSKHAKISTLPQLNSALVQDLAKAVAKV

[27] = test system: Hep 3B2; assay: Induction of apoptosis in human Hep3B cells assessed as live cells at 1 uM after 48 hrs by annexin V-FITC/propidium iodide staining based flow cytometry (reference value: 97.9%); format: functional
[28] = test system: T47D; assay: Downregulation of CDK4 protein expression in human T47D cells after 48 hrs by Western blot method; format: functional, cell-based
Outline: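 Treated cells were lysed and CDK4 and cyclin D1 protein levels were assessed by Western blot.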

[29] = test system: HepG2; assay: Induction of apoptosis in human HepG2 cells assessed as necrotic cells at 1 uM after 48 hrs by annexin V-FITC/propidium iodide staining based flow cytometry (reference value: 2.32%); format: functional
[30] = test system: T47D; assay: Induction of apoptosis in human T47D cells assessed as early apoptotic cells at 5 uM after 48 hrs by annexin V-FITC/propidium iodide staining based flow cytometry (reference value: 7.7%); format: functional
[31] = biological target: T1, Histone deacetylase 1; assay: Inhibition of HDAC1 in human Hep3B cells assessed as increase in p53 phosphorylation at Ser15 residue at 1 to 5 uM after 48 hrs by Western blot method; format: cell-based
[32] = test system: Hep 3B2; assay: Induction of apoptosis in human Hep3B cells assessed as late apoptotic cells at 10 uM after 48 hrs by annexin V-FITC/propidium iodide staining based flow cytometry (reference value: 5.25%); format: functional
[33] = biological target: CDK4/CDK9 (Homo sapiens) (UniProt P11802+P50750); assay: Inhibition of CDK4/CDK9 in human NCI-H460 cells assessed as reduction in Rb phosphorylation at Ser807/811 residues at 1 uM after 48 hrs by Western blot method; format: cell-based
CDK4/CDK9 (Homo sapiens), sequence (P11802 whole entry, looked up): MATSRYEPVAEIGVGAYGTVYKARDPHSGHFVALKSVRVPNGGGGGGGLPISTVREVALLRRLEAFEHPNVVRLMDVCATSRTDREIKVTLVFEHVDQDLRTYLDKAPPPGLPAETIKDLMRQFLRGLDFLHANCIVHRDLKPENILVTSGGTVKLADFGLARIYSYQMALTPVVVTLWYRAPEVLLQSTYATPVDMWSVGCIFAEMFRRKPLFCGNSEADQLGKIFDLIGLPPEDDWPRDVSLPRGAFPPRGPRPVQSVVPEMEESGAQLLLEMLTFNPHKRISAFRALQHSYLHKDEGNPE
CDK4/CDK9 (Homo sapiens), sequence (P50750 whole entry, looked up): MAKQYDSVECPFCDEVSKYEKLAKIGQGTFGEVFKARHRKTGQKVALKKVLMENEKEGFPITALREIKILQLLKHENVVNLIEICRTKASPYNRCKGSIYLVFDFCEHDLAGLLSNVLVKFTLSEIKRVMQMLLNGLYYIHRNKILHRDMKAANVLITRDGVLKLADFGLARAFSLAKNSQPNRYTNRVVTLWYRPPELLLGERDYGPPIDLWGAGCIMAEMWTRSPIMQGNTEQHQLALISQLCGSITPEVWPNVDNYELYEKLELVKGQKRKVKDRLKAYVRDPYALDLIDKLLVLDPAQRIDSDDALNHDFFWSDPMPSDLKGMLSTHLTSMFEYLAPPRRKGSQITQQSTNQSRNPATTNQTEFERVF

CN(C)C(=O)c1cc2cnc(Nc3ccc(NC(=O)CCCCCCC(=O)NO)cc3)nc2n1C1CCCC1
Activity [1]: Active
Activity [2]: Active
Activity [3]: Active
IC50 [4]: 1.11 µM
Activity [5]: 87.4%
CL/F [6]: 210 mL/min/kg
Activity [7]: 6.7%
Activity [8]: 11.1%
inhibition [9]: Active
Activity [10]: Active
Activity [11]: 3.02%
IC50 [12]: 2.59 µM
Activity [13]: 9.32%
Activity [14]: 2.08%
Activity [15]: Active
Activity [16]: 88.3%
bioavailability [17]: 34.7%
Activity [18]: Active
Activity [19]: Dose-dependent effect
Activity [20]: 1.36%
Activity [21]: Active
inhibition [22]: Active
Activity [23]: 95.6%
inhibition [24]: Active
Activity [25]: 3.82%
inhibition [26]: 55%
Activity [27]: 85.8%
Activity [28]: Dose-dependent effect
Activity [29]: 3.95%
Activity [30]: 14.1%
inhibition [31]: Active
Activity [32]: 15%
inhibition [33]: Active
